# Source: PubChem BioAssay (several laboratories)
# Ecoli WT expand – growth inhibitors of wild-type E. coli, primary screen, strain BW25113, expanded library, OD600. OD600 absorbance. growth inhibition, % at 100 µM. 0.15% of 98,000 active. AID 710, 2007;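 active = growth inhibition above about 50% at one test dose, limit read from the data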;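 also: growth measured after 20 h incubation at 37 °C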
# PostGolgi ctrl – growth inhibition of yeast control strain, primary screen, counter-screen for post-Golgi transport modulator project. efflux-deficient yeast background strain, growth absorbance A615, 16 h. inhibition, % at 10 µM. 5% of 98,000 active. AID 738, 2007
# PostGolgi yeast – phenotypic screen on post-Golgi transport, primary screen | 0.9% of 98,000 active | post-Golgi transport phenotypic cell assay | inhibition, % at 10 µM | AID 739, 2007;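 also: yeast cells grown in 1536-well plates; yeast grown about 18 h at 30C before absorbance read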
# Cav3 T inh – Cav3.2 calcium influx blockers – cell-based, Fluo-4 calcium fluorescence, FDSS, MLSMR library, primary screen; Voltage-dependent T-type calcium channel subunit alpha-1H (Homo sapiens), O95180; B-score at 10 µM; AID 449739, 2010; Cav3.2-expressing cells; active compounds read low; 4% of 100,000 active;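 active = single-dose well whose peak fluorescence ratio is a statistical outlier from its plate by either plate-standardised score or position-corrected B-score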
# Target sequence (O95180 whole entry, looked up): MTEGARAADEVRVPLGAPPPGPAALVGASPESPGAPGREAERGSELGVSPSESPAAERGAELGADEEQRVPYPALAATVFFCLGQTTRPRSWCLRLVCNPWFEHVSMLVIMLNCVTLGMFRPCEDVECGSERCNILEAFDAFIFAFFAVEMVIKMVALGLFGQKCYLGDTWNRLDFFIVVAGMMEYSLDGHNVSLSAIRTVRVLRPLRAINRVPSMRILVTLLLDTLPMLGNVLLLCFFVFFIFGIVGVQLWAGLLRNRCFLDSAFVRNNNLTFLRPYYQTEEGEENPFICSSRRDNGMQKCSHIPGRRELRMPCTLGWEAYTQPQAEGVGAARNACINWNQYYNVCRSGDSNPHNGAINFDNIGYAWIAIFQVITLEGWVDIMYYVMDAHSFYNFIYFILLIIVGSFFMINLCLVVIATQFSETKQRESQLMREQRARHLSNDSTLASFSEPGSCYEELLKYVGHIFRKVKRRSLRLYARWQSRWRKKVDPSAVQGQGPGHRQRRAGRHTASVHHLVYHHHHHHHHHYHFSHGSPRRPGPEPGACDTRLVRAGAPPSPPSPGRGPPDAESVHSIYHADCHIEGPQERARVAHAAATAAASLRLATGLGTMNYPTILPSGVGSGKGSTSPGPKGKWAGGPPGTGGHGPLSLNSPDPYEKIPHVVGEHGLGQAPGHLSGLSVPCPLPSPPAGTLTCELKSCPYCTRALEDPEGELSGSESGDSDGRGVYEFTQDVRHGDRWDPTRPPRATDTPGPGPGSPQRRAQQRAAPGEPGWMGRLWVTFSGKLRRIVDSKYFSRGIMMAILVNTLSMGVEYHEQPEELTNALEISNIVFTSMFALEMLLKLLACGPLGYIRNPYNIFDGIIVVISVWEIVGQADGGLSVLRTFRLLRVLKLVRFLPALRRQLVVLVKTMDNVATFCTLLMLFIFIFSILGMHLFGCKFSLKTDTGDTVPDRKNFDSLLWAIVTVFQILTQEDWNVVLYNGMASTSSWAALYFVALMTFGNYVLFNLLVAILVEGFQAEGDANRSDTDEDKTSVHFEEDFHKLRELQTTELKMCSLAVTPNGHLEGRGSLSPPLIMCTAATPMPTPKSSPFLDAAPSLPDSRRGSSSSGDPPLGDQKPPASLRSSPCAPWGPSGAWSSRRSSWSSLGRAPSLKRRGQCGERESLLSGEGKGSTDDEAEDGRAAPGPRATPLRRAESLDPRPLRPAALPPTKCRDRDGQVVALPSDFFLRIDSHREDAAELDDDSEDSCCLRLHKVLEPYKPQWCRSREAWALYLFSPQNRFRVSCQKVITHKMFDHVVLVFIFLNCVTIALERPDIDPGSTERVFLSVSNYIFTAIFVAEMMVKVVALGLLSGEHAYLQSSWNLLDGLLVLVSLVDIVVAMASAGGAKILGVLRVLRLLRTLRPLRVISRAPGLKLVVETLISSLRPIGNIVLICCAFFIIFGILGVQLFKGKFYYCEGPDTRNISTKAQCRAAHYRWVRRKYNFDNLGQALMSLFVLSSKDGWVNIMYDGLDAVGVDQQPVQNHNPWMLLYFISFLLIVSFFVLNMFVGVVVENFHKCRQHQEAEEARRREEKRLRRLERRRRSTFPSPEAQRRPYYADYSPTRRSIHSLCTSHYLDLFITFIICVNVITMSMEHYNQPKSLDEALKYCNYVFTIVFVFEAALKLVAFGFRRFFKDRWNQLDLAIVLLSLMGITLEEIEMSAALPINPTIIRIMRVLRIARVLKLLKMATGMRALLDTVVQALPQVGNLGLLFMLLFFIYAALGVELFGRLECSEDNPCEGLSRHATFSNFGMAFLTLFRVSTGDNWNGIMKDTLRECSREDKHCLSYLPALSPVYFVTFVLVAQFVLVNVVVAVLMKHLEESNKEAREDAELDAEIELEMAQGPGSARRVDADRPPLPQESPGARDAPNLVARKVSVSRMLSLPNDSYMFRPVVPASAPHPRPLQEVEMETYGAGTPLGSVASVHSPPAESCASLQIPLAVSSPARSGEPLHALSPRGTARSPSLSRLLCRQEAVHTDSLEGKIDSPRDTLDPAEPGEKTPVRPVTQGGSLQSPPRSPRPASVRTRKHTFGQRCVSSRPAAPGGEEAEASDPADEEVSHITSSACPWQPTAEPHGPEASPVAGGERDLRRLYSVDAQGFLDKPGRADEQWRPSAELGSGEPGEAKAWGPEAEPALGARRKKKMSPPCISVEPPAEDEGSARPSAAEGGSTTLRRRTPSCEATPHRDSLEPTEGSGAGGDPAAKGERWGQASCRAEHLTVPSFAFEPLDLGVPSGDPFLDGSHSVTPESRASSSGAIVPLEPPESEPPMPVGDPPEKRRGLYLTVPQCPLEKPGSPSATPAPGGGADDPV
# tolC growth inh – growth inhibitors of E. coli tolC mutant, primary screen, strain BW25113 ΔtolC::kan, 384-well; growth inhibition, % at 10 µM (by protocol); OD615; 2.2% of 65,000 active; AID 573, 2007;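 active = growth inhibition at or above a cutoff equal to the mean over every tested compound plus 3 SD, cut at about 60% in these data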;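 also: growth measured after 20 h incubation at 37 °C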
#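 Material: E. coli BW25113 ΔtolC::kan, tolC deletion mutant strain. Measure: percent growth inhibition. Schedule: 37 °C, 20 h exposure. Doses: single-point testing at 10 µM. Signal: A615 absorbance measurement. Buffer or medium: kanamycin-containing LB broth (50 µg/mL).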
# A number is an active result; 0 = inactive; - = no result shown. The list is not random: actives were taken first. Their share in the collection is about 8.4%. Rule as the data show it, unless noted: active = inhibition above about 30%; inactive = the rest.
SMILES,Ecoli WT expand,PostGolgi ctrl,PostGolgi yeast,Cav3 T inh,tolC growth inh
CCc1cc2ccc(C)cc2nc1SCC(=O)N1CCN(C(=O)c2ccco2)CC1,0,0,0,-5.1,0
CC1CCCCC1NC(=O)c1ccc2c(c1)[nH]c(=O)n2C1CCCC1 (configuration not stated),0,0,0,0,0
O=c1cc(-c2ccccc2)c2ccc(O)c(CN3CCCCC3)c2o1,0,0,0,-,0
Cc1ccc2nc(SCCCCOc3ccccc3)[nH]c2c1,0,0,0,-6.25,-
O=C(c1ccc(CNS(=O)(=O)c2ccccc2)cc1)N1CCN(c2ccccn2)CC1,0,0,0,-,0
COc1ccc(NC(=O)C2=C(C)C(=O)OC23CCC(C)CC3)c(OC)c1 (configuration not stated),0,0,0,0,0
CCOC(=O)C1CCN(CC(=O)Nc2c(C(=O)OC)[nH]c3ccc(Cl)cc23)CC1,0,0,0,0,0
CCn1c(SCC(=O)NCc2cccs2)nc2c1c(=O)n(C)c(=O)n2C,0,0,0,0,0
COc1ccccc1-c1noc(CCC(=O)Nc2cccc(C(F)(F)F)c2)n1,0,0,0,-7.58,64.9
Cc1ccc(S(=O)(=O)c2nc(NCc3ccc4c(c3)OCO4)sc2Cl)cc1,0,48.5,0,0,-
Cc1ccc2c(c1)c1c3n2CCN(C(=O)C2CC2)C3CCC1 (configuration not stated),0,0,0,0,0
COc1cccc(C2C3=C(N=C4SCC(=O)N42)c2ccccc2CC3)c1OC (configuration not stated),0,40,0,0,0
CCn1c(CNc2ccc(Cl)cc2)nnc1SCc1ccc(Cl)cc1,-,-,-,-3.5,-
O=c1cc2c(nn1Cc1cccc(Cl)c1)-c1ccccc1CC2,0,75.8,0,0,-
COC(=O)c1cc2sccc2n1CC(=O)N1CCCc2ccccc21,0,0,0,0,0
CCOC(=O)Cn1nc(-c2ccc(Cl)cc2)ccc1=O,0,36,0,0,0
O=[N+]([O-])c1cc(S(=O)(=O)Nc2ccccc2)ccc1-n1nnc2ccccc21,0,0,0,-6.3,-
O=C1CSc2ccc(C(=O)NCCC3=CCCCC3)cc2N1,0,0,0,0,-
CCOC(=O)C1C(=O)N(C(=O)c2cncc(Br)c2)CC1c1ccccc1 (configuration not stated),0,0,0,0,0
O=C(c1cccc(S(=O)(=O)N2CCCCC2)c1)N1CCCCC1,0,38,0,0,0
CCOC(=O)C1CCCN(C(=O)c2ccc(OCC)cc2)C1 (configuration not stated),0,0,0,0,0
CCSC(C)CC1C/C(=N/O)c2c(CC)noc2C1 (configuration not stated),0,0,0,0,61
CCOC(=O)c1c(NC(=S)NC(=O)c2cnn(CC)c2)sc2c1CCC(C)C2 (configuration not stated),0,0,0,0,-
Cc1ccc(C(=O)/C=C/c2cn(CN3CCN(C)CC3)c3ccccc23)cc1,0,41,0,0,-
O=C(COc1ccc2c(c1)OCO2)NC12CC3CC(CC(C3)C1)C2,0,36.4,0,0,0
SMILES,Ecoli WT expand,PostGolgi ctrl,PostGolgi yeast,Cav3 T inh,tolC growth inh
COc1ccc(C)cc1NC(=O)CN1CCN(S(=O)(=O)c2ccc(Cl)cc2)CC1,0,50,0,0,0
CCC(=O)c1ccc(OCCSc2ncccn2)cc1,0,0,0,0,0
COc1ccc(NC(=O)/C(Cl)=C(/Cl)S(=O)Cc2ccccc2)cn1 (configuration not stated),0,80,107,0,-
O=C(CCn1c(=O)c2sccc2n(CC(=O)OCc2ccccc2)c1=O)NCc1ccccc1,0,0,0,0,-
CCCCn1c(=N)n(CC(=O)c2ccco2)c2ccccc21,0,0,0,-,-
CC(/C=N\NC(=O)c1cccnc1)c1ccccc1 (configuration not stated),-,-,-,0,-
O=S(=O)(c1ccccc1)c1cnn(-c2ccccc2)c1-c1ccc(F)cc1,0,0,0,-5.8,-
O=C(CSc1oc(-c2ccco2)nc1S(=O)(=O)c1ccc(Cl)cc1)NCC1CCCO1 (configuration not stated),0,0,37,0,0
COc1ccc(-c2onc(C)c2-c2ccccc2)c(O)c1,0,0,0,0,0
COC(=O)C1=C(C)N(C)C(C)=C(C(=O)OC)C1c1ccc(Cl)cc1,0,0,0,0,-
O=C(c1ccco1)N1CCN(c2ccc(Cl)cc2)CC1,0,0,0,0,0
CC(C)OCCCNC(=O)CCN1C(=O)COc2ccccc21,0,0,0,0,0
CCCCCC(=O)Cc1cc(O)cc2c1C(=O)Oc1cc(O)c(C(=O)O)c(CCCCC)c1O2,-,-,-,0,-
CC1CCCC(C)N1C(=O)COC(=O)c1ccc(O)cc1 (configuration not stated),0,0,0,0,-
CC(C)C(C)(C#N)NC(=O)CSc1nc2scc(-c3ccco3)c2c(=O)n1-c1ccccc1 (configuration not stated),0,0,0,-5.1,0
N#Cc1nc(Cc2ccccc2)oc1NCCN1CCOCC1,0,0,0,0,0
CCOC(=O)C1=C(C)NC(SCC(=O)Nc2nc(C)cs2)=C(C#N)C1c1cccs1 (configuration not stated),0,0,0,-6.9,0
O=C(NCc1ccccc1)c1c(F)c(F)c(F)c(F)c1F,0,0,0,0,0
Cc1cc(C)cc(NC(=O)CSc2nc3c(c(=O)n2C)SC(C)C3)c1 (configuration not stated),0,0,0,0,0
c1ccc(-c2oc3ncnc(NCCCn4ccnc4)c3c2-c2ccccc2)cc1,0,66,0,0,98
O=C(O)C(CC(=O)N1CCOCC1)NCc1ccccc1 (configuration not stated),-,-,-,-,0
CCC(Oc1ccccc1)C(=O)Nc1ccccn1 (configuration not stated),0,0,0,0,0
CC(=O)Oc1ccc(-c2cc3c(OC(C)=O)cc(OC(C)=O)cc3oc2=O)cc1,-,-,-,0,-
Cc1ccc(OCC(=O)N2N=C(C(F)(F)F)CC2(O)C(C)(C)C)cc1C (configuration not stated),0,33,0,-7.3,-
Cc1ccc2c(c1)c1c3n2CC(=C2C(=O)OC(C)(C)OC2=O)NC3CCC1 (configuration not stated),0,51,0,0,0
Cc1c(C(=O)NCCC2=CCCCC2)oc2ccc(S(=O)(=O)N3CCC4(CC3)OCCO4)cc12,0,0,0,-5.6,0
COc1ccc(CNCC(O)(c2ccc(Cl)cc2)c2ccc(Cl)cc2)cc1,0,0,0,0,-
c1ccc2c(N3CCCCCC3)nc(-c3ccncc3)nc2c1,0,68,0,0,-
CN(C)C(=O)c1cn(-c2ccccc2)nc1-c1cccs1,0,0,0,0,-
